TNF death inh = inhibitors of TNF-alpha induced necroptosis in Jurkat FADD-/- cells. Jurkat FADD-/- TNF necroptosis rescue, ATP luminescence, 24 h; 0 = TNF only, 100 = no-TNF cells. activation (protection from cell death), % at 10 µM. 220,000 tested, 0.068% active. AID 463075;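 active = activation, meaning protection from cell death, of at least 50% relative to plate controls; inactive = activation below 50%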;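 also: necroptosis triggered by 40 ng/mL TNF-alpha added together with compound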
STAT3 act = STAT3 signaling activation; activation (% of control), % at 5.6 µM; 190,000 tested, 0.91% active; U3A cells, IL-6 STAT3-luciferase reporter, luminescence; 100% = signal with IL-6 EC80 alone;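 active = activation above the screen-wide mean of compound activation plus 3 SD, cut at about 130% in these data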;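 also: 0% = background luminescence of wells with medium and substrate only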
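system = STAT3-luciferase reporter U3A cells | reagent = IL-6 stimulus at 33 ng/mL final | timing = 1 h compound pre-exposure, 6 h IL-6 stimulation, 37 °C | measured by = luminescence | evaluation = % activation versus median of IL-6-stimulated wells | control set = IL-6-only wells as 100% reference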
STAT3 blocker = reduces IL-6 driven STAT3 reporter signal; U3A cells, IL-6 STAT3-luciferase reporter, luminescence; host cell line lacks STAT1; inhibition, % at 5.5 µM; 190,000 tested, 0.89% active;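 active = inhibition above the mean inhibition across all screened compounds plus 3 SD, cut at about 44% in these data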;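 also: 0% = DMSO only wells and 100% = 100 µM nifuroxazide control wells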
STAT1 inh = reduces IFN-gamma driven STAT1 reporter signal. NIH 3T3 STAT1-luciferase reporter, luminescence. inhibition, % at 5.5 µM. 200,000 tested, 0.35% active;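 active = inhibition above a set limit, the mean inhibition across all tested compounds plus 3 SD, cut at about 34% in these data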;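 also: 0% = IFN-gamma with DMSO and 100% = IFN-gamma with 300 µM nifuroxazide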
L929 necroptosis = L929 zVAD cell death inhibition; L929 zVAD necroptosis rescue, ATP luminescence, 24 h; with zVAD 60 µM; viability rescue, % at 10 µM; 220,000 tested, 0.38% active; AID 1377;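 active = activation, scaled between plate controls, above about 75%, limit read from the data; inactive = activation under that limit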;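 also: 0% = zVAD with DMSO and 100% = DMSO alone without zVAD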
An asterisk follows results filed as active; / = not tested or not shown. This is a sample that favours compounds with a hit; in the whole collection about 2.1% have one here.

SMILES	TNF death inh	STAT3 act	STAT3 blocker	STAT1 inh	L929 necroptosis
Cc1cc(C(=O)NCCCN2CCOCC2)n(-c2ccccc2)n1	-0.8	107.3	-3.5	10.2	0.0
O=C(/C=C/c1ccccc1)C1=C(O)C(=O)N(CCO)C1c1cccc([N+](=O)[O-])c1 (centres undefined)	4.5	/	/	/	0.9
O=C(c1ccccc1)N1CCN(Cc2c[nH]c3ccccc23)CC1	0.4	126.2	-27.9	0.7	-0.2
CN(C)c1ccc(/C=N/NC(=O)c2ccc(NC(=O)c3ccccc3)cc2)cc1	-1.1	/	/	/	0.8
C=CCNc1nc(NCc2ccccc2)c(C#N)c2c1CN(C)CC2	-9.8	132.9*	-34.5	-18.8	0.3
Cc1csc(NC(=O)c2cn3ccccc3n2)n1	-6.7	23.0	95.5*	64.7*	2.7
Fc1ccc2nc3[nH]c4ccccc4c3nc2c1	-3.8	135.1*	-33.7	-125.2	2.3
CC(=O)Nc1ccc(NC2=C/C(=N/S(=O)(=O)c3cccs3)c3ccccc3C2=O)cc1	-22.3	46.2	65.5*	90.2*	22.9
CCOc1ccc(-c2nnc(-c3ccncc3)o2)cc1OCC	-1.1	111.2	-4.8	-8.2	1.5
COc1ccc(NC(=O)c2ccccn2)cc1	-12.2	34.0	77.4*	26.9	-0.5
Cc1ccsc1/C=N/Nc1cccc(C(=O)O)c1	0.0	61.3	48.8*	89.1*	0.2
CC(=O)c1cccc(NC(=O)Nc2ccc(C(=O)N3CCCC3)cc2)c1	-1.6	88.2	13.2	13.6	0.4
N#Cc1cc(-c2ccccc2)nnc1Sc1ccc(Cl)cc1	1.1	96.6	4.1	-6.8	0.3
O=[N+]([O-])c1ccc(NCc2ccccc2)nc1	75.9*	82.5	26.8	-4.9	2.7
COc1cc(/C=N\Nc2nc(-c3ccc(C)cc3)c(NC(C)=O)s2)ccc1O	-6.1	/	/	/	4.1
O=C(CCc1nnc(CCCc2ccccc2)o1)NCCc1ccccc1	-0.1	100.3	5.4	2.6	0.4
Cc1nc(-c2ccc(S(=O)(=O)NCC3CCN(C(=O)OC(C)(C)C)CC3)s2)cs1	-0.4	/	/	/	0.1
Cc1ccc(-n2c(N)c(C(=O)NCc3cccnc3)sc2=S)cc1	-0.1	94.2	10.5	20.1	0.7
CC(C)(C)N(NC(=O)c1ccccc1)C(=O)c1ccc(C(=O)N(NC(=O)c2ccccc2)C(C)(C)C)cc1	0.7	97.3	2.3	11.9	0.5
O=C(CSCc1ccc([N+](=O)[O-])cc1)NC1CCCCCC1	62.8*	89.1	18.6	-0.4	2.0
Clc1ccc(Sc2cc(Cl)c(-c3ccccc3)nn2)cc1	-0.1	142.4*	-52.4	2.5	-0.1
CCS(=O)(=O)Nc1cccc(C2=NN(S(=O)(=O)c3ccc(C)cc3)C(c3cccs3)C2)c1 (centres undefined)	5.1	106.0	-4.2	-4.6	0.6
Cc1cc(C)nc(SC2=CS(=O)(=O)c3ccccc32)n1	-9.3	81.5	25.6	24.0	-0.3
CCOC(=O)c1c(C)oc2c1c(C(c1cccnc1)N1CCOCC1)c(O)c1ccccc12 (centres undefined)	-2.2	133.3*	-31.6	-0.1	2.4
O=C(/C=C\Nc1ccccc1Br)c1ccc2c(c1)OCO2	-1.8	27.3	86.9*	81.9*	0.5
SMILES	TNF death inh	STAT3 act	STAT3 blocker	STAT1 inh	L929 necroptosis
CCOC(=O)c1[nH]c(C)c(C(=O)N(C)C)c1C	-0.8	106.1	-7.4	-1.6	0.1
CCN(CC)CCN(Cc1cc2cc3c(cc2[nH]c1=O)OCO3)C(=S)NCC1CCCO1 (centres undefined)	0.9	102.9	-1.1	2.6	-2.8
CCN(Cc1ccccc1)C(=O)COC(=O)c1cc(=O)[nH]c2ccccc12	-1.4	103.3	5.0	6.1	1.6
COc1ccc(CN(Cc2nc3ccccc3c(=O)[nH]2)C(=O)NC2CCCCC2)cc1	0.5	102.7	1.0	9.0	0.3
O=C(O)c1cccc(NC(=S)N/N=C/c2ccccn2)c1	1.0	27.0	91.4*	79.4*	1.3
O=C(CN1CCN(c2ccccc2)CC1)N1N=CCC1c1ccccc1 (centres undefined)	39.1	111.7	-8.3	-0.6	0.3
O=C(O)c1cccc(NC(=O)c2ccc(Cl)c(S(=O)(=O)N3CCCCCC3)c2)c1	-0.3	57.0	52.8*	39.5*	0.5
O=[N+]([O-])c1ccc(C2Oc3ccccc3C3CC(c4ccccc4)=NN32)s1 (centres undefined)	-2.1	133.4*	-43.5	7.5	-0.3
CCOc1ccccc1NC(=O)c1ccoc1C	0.3	91.5	11.9	2.1	0.6
COc1ccc(-c2cc3nc(C)cc(C)n3n2)cc1	0.2	155.9*	-60.2	-37.5	-0.8
COC(=O)c1c(C(=O)OC)c(-c2ccc(Cl)c(Cl)c2)n2c1CCC2	-1.6	93.1	14.4	-0.9	2.0
CC(=C/c1ccc(C(C)C)cc1)/C=N/NC(=O)CSc1ccccn1	3.4	134.2*	-39.6	-54.7	5.2
CCCCSc1nc(NCc2ccco2)c2c3c(sc2n1)COC(C)(C)C3	1.5	109.7	-9.2	-1.3	0.5
CCS(=O)(=O)N1CCCC(C(=O)NCCCOC)C1 (centres undefined)	0.8	94.1	14.4	1.4	1.6
COc1ccc(-n2ccnc2SCC(=O)NCc2ccc3c(c2)OCO3)cc1	-1.2	90.7	13.9	1.7	-0.2
Cc1ccnc2ccc(-c3nc4ccccc4o3)cc12	-2.0	152.6*	-57.7	-39.7	47.1
COC(=O)C1=C(C)OC(N)=C(C#N)C1c1cc2cc(C)ccc2nc1Cl (centres undefined)	-0.6	96.5	8.4	4.8	7.5
O=C(CN1CCN(c2ccc(F)cc2)CC1)N1N=CCC1c1ccccc1 (centres undefined)	38.7	95.9	9.9	7.0	0.0
COc1ccc(NC(=O)COC(=O)[C@@H]2CCCN2C(=O)c2cccs2)c(OC)c1	-1.3	101.2	-1.2	-0.6	0.3
Cc1ccc(CNC(=O)c2ccc3c(c2)NC(=O)C(N2CCOCC2)S3)cc1 (centres undefined)	-2.7	133.5*	-33.3	11.2	0.3
O=C(NC1CCCC1)C(c1ccccc1)N(C(=O)c1ccno1)c1ccccc1 (centres undefined)	-0.2	104.5	-4.4	12.9	0.0
CN(C)c1ccc(N/C=C/C(=O)c2ccccc2)cc1	-6.3	33.1	84.1*	44.8*	0.4
Cc1cccc(NC(=O)c2ccc3ccccc3n2)c1C	-1.3	141.8*	-48.2	-37.9	0.5
CCOC(=O)C1=C(C)NC(SCC(=O)Nc2cc(C)on2)=C(C#N)C1c1cccs1 (centres undefined)	-5.3	86.1	18.0	51.3*	-0.2
CC(C)(C)n1ncc2c(=O)n(CC(=O)N3CCCc4ccccc43)cnc21	0.8	107.3	-4.7	-4.6	0.1
CC(=O)N1CCc2cc(S(=O)(=O)NCCC3=CCCCC3)ccc21	-8.6	45.7	65.0*	17.1	0.0
CN=c1scc(-c2ccc(F)cc2)n1/N=C/c1ccc(O)c(O)c1	-9.8	103.9	-3.5	47.3*	69.9
